Results taken from ChEMBL document CHEMBL5352501, “Catalytic Degraders Effectively Address Kinase Site Mutations in EML4-ALK Oncogenic Fusions” (J Med Chem, 2023).
Activity calls are given as the source filed them. The rule behind the calls is not given here.

How the values were obtained:
Mus musculus [1] = type: functional, organism-based; details: BALB/c, BaF3, dose 10.0 mg/kg, route po, time 14.0 day
BaF3 [2] = type: functional; details: Mus musculus, dose 10.0 mg/kg, route po, time 14.0 day
BaF3 [3] = assay: Antiproliferative activity against mouse Ba/F3 cells stably expressing HiBiT-tagged EML4-ALK variant 3 C1156Y mutant assessed as cell growth inhibition incubated for 72 hrs by CellTiter-Glo assay; type: functional
How it was run: (§1)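 Ba/F3 cells stably expressing HiBiT-tagged EML4-ALK v3 (wild type or the named kinase-site mutant) were treated with compound for 72 h. Growth inhibition was reported as log GI50.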

BaF3 [4] = assay: Antiproliferative activity against mouse Ba/F3 cells stably expressing HiBiT-tagged wild type EML4-ALK variant 3 assessed as cell growth inhibition incubated for 72 hrs by CellTiter-Glo assay; type: functional; how it was run: as §1
BaF3 [5] = type: functional; details: Mus musculus, time 72 hrs, read-out: pGI50 (converted)
BaF3 [6] = assay: Antiproliferative activity against mouse Ba/F3 cells stably expressing HiBiT-tagged EML4-ALK variant 3 G1202R mutant assessed as cell growth inhibition incubated for 72 hrs by CellTiter-Glo assay; type: functional; how it was run: as §1
BaF3 [7] = type: functional; details: Mus musculus, time 72 hrs
Mus musculus [8] = type: functional, organism-based; details: BALB/c, BaF3, dose 10.0 mg/kg, route po, time 14.0 day; remark: listed apart in the source
Erythrocyte [9] = assay: Hemolytic activity in human RBC assessed as hemolysis incubated for 45 mins by absorbance based microplate reader analysis; type: toxicity, cell-based; details: 0.75 h
[10] = Microsomal stability in human liver microsomes assessed as intrinsic clearance at 1 uM and measured upto 60 mins in presence of NADPH by LC-MS/MSC analysis; type: ADME, Microsome; details: read-out: CLH
Erythrocyte [11] = assay: Hemolytic activity in mouse RBC assessed as hemolysis incubated for 45 mins by absorbance based microplate reader analysis; type: toxicity, cell-based; details: 0.75 h
[12] = Microsomal stability in human liver microsomes at 1 uM measured upto 60 mins in presence of NADPH by LC-MS/MSC analysis; type: ADME, Microsome; details: 1 h
[13] = Oral bioavailability in C57BL/J6 mouse at 10 mg/kg and measured upto 24 hrs by LC-MS/MS analysis; type: ADME, organism-based; details: in vivo
How it was run: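 Mouse PK was run with both oral and intravenous dosing, with 10 mg/kg as the study dose. Oral bioavailability was derived from comparing the two routes.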

| SMILES | GI50 (BaF3 [3]) [nM] | GI50 (BaF3 [4]) [nM] | GI50 (BaF3 [5]) [nM] | GI50 (BaF3 [6]) [nM] | GI50 (BaF3 [7]) [nM] | microsomal CLint at 1 µM [10] [µL/min/mg] | further results |
| --- | --- | --- | --- | --- | --- | --- | --- |
| C[C@H]1Oc2cc(cnc2N)-c2c(nn(C)c2C#N)CN(C)C(=O)c2ccc(F)cc21 [LORLATINIB] | 39.8 | 3.16 | 501 | 100 | 50.1 | – | Activity (Mus musculus [1]): Active; Activity (BaF3 [2]): inactive; Activity (Mus musculus [8]): Active |
| COc1cc(CCNCCCCCC#Cc2cccc3c2C(=O)N(C2CCC(=O)NC2=O)C3=O)c(C)cc1Nc1ncc(Cl)c(Nc2ccccc2S(=O)(=O)C(C)C)n1 (configuration not stated) | – | – | – | – | – | 59 | Activity (Erythrocyte [9]): Toxic; Activity (Erythrocyte [11]): Toxic |
| CCc1cc2c(cc1N1CCN(CC3CN(c4ccc5c(c4)C(=O)N(C4CCC(=O)NC4=O)C5=O)C3)CC1)C(C)(C)c1[nH]c3cc(C#N)ccc3c1C2=O (configuration not stated) | – | – | – | – | – | – | Stability [12]: Stable; F [13]: 48% |
| CCc1cc2c(cc1N1CCC(N3CCOCC3)CC1)C(C)(C)c1[nH]c3cc(C#N)ccc3c1C2=O [ALECTINIB] | 79.4 | 12.6 | 501 | 398 | 79.4 | – | – |
| COc1cc(C2CCN(CCCCCC#Cc3cccc4c3CN(C3CCC(=O)NC3=O)C4=O)CC2)c(C)cc1Nc1ncc(Cl)c(Nc2ccccc2S(=O)(=O)C(C)C)n1 (configuration not stated) | – | – | – | – | – | 5.4 | Activity (Erythrocyte [9]): Toxic; Activity (Erythrocyte [11]): Toxic |

Now from value to molecule, other results behind:

| GI50 (BaF3 [3]) [nM] | GI50 (BaF3 [4]) [nM] | GI50 (BaF3 [5]) [nM] | GI50 (BaF3 [6]) [nM] | GI50 (BaF3 [7]) [nM] | microsomal CLint at 1 µM [10] [µL/min/mg] | SMILES | further results |
| --- | --- | --- | --- | --- | --- | --- | --- |
| 39.8 | 12.6 | 200 | 251 | 39.8 | – | COc1cc(N2CCC(N3CCN(C)CC3)CC2)ccc1Nc1ncc(Cl)c(Nc2ccccc2P(C)(C)=O)n1 [BRIGATINIB] | – |
| – | – | – | – | – | 14.8 | COc1cc(C2CCN(CC#Cc3ccc4c(c3)CN(C3CCC(=O)NC3=O)C4=O)CC2)c(C)cc1Nc1ncc(Cl)c(Nc2ccccc2S(=O)(=O)C(C)C)n1 (configuration not stated) | – |
